# Screening data (PubChem)
# An excerpt weighted towards active compounds, which were near 2.1% of everything screened.
# MEKK2mut PB1 HTS = signal of MEK5 binding to mutant human MEKK2 PB1 domain; percent response, % at 10 µM; bead flow cytometry, Alexa488-MEK5 binding to MEKK2 mutant; hit rate 0.35% among 290,000; in the data active = percent response above about 24%, passing the limit was not always enough
# STK33 kinase inh = blocks human STK33 kinase activity; Q9BYT3; purified STK33, MBP phosphorylation, ADP-Glo luminescence; inhibition, % at 10 µM; hit rate 0.073% among 320,000;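 active = inhibition at or above 25%, using the most active replicate where run in duplicate; inactive = inhibition below 25%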
# GSK3beta inhib = inhibitors of human GSK3beta kinase. P49841. GST-GSK3beta kinase, ADP-Glo luminescence, 60 min; hits give low values. activity score (negative = inhibition), % at 10 µM. hit rate 0.038% among 300,000. AID 2097;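 active = more than half of replicate wells score below -50%, meaning over 50% inhibition versus plate controls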;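 note: 0% = median DMSO wells and -100% = median GW8510 positive control wells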
#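 Test system: GST-tagged human GSK3beta kinase, cell-free; evaluation: activity score scaled between in-plate DMSO and GW8510 controls; measured by: ADP-Glo luminescence; incubation: 60 min reaction, RT; benchmarks: DMSO and 20 µM GW8510; reagent: peptide substrate plus 25 µM ATP (final); medium: Tris/MgCl2 kinase buffer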
# MEKK2wt PB1 HTS = raises or lowers MEK5 binding to wildtype human MEKK2 PB1 domain. bead flow cytometry, Alexa488-MEK5 binding to MEKK2 WT; actives lie on both sides. hit rate 1.1% among 290,000. binding response (% of control), % at 10 µM. AID 1531; in the data active = binding response below about 67% or above about 130%
# MEKK3 PB1 HTS = MEKK3-MEK5 PB1 interaction, increase or decrease; Q99759; binding response (% of control), % at 10 µM; bead-based flow cytometry, Alexa488-MEK5 binding to MEKK3; actives lie on both sides; 0 = blocked by unlabeled MEK5, 100 = vehicle; hit rate 1.4% among 290,000;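 active = binding response more than 3 SD above or below the average of its plate-row segment, actives on both sides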;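 note: Alexa488 bead fluorescence after subtracting the streptavidin-only scavenger bead signal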
# Target sequence (Q99759 whole entry, looked up): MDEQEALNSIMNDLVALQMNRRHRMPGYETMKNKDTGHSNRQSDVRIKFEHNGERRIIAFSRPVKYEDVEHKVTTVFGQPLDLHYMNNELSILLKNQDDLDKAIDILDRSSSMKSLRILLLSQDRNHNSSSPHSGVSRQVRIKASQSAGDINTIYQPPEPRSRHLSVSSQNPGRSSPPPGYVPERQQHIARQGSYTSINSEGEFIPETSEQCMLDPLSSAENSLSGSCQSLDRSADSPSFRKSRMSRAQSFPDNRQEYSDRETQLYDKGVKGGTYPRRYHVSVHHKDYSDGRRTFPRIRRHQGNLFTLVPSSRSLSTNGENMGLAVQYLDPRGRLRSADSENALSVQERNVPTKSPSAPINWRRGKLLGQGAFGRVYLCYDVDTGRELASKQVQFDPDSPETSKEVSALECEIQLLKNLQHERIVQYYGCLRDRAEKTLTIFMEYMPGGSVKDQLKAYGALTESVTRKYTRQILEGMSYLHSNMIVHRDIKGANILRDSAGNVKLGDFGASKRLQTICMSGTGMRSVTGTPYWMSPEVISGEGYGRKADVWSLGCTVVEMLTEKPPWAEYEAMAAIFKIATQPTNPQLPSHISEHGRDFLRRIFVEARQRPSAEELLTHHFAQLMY
# GSK3 alpha inh = inhibitors of human GSK-3 alpha kinase. ADP-Glo luminescence, 60 min. P49840. inhibition, % at 10 µM. hit rate 0.1% among 320,000;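 active = more than half of replicates show inhibition above 20%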;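 note: GST-tagged GSK-3 alpha with peptide substrate and 25 µM ATP; 0% = DMSO neutral wells and 100% = GW8510 positive control wells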
# MEKK2wt confirm = raises or lowers MEK5 binding to wildtype human MEKK2, retest. shares compounds with MEKK3 PB1 HTS. bead flow cytometry, Alexa488-MEK5 binding to MEKK2 WT; actives lie on both sides. binding response (% of control), % at 10 µM. hit rate 2.4% among 5,900. AID 1892; in the data active = binding response below about 16% or above about 210%; inactive = in between
# MEKK2mut confirm = signal of MEK5 binding to mutant human MEKK2, retest; shares compounds with MEKK3 PB1 HTS; bead flow cytometry, Alexa488-MEK5 binding to MEKK2 mutant; percent response, % at 10 µM; hit rate 2% among 5,900; AID 1893; in the data active = percent response mostly above about 71%, no sharp cut-off; inactive = mostly below about 38%;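 note: higher means compound restores mutant binding toward wildtype level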
# MEKK3-MEK5 inh = confirmation of inhibitors of MEK5 binding to human MEKK3; shares compounds with MEKK3 PB1 HTS; binding response (% of control), % at 10 µM; bead flow cytometry, Alexa488-MEK5 binding to MEKK3; hits give low values; hit rate 1.8% among 5,900; AID 1894;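 active = binding response below 72% of control, or above a set upper limit, though filed actives all read lower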;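 note: 100% = DMSO only wells and 0% = binding blocked by excess unlabeled MEK5; lower values mean stronger disruption of MEK5 binding to MEKK3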
# * = called active by the depositor; . = not tested or not shown; [ ] = remark or other dose.
SMILES,MEKK2mut PB1 HTS,STK33 kinase inh,GSK3beta inhib,MEKK2wt PB1 HTS,MEKK3 PB1 HTS,GSK3 alpha inh,MEKK2wt confirm,MEKK2mut confirm,MEKK3-MEK5 inh
O=C(NCc1ccc(F)cc1)C1Cc2ccccc2CN1C(=O)c1ccco1 (stereo not given),-2,0,0,84,69*[inhibitor],1,105,7,108
CC(NC(=O)COC(=O)c1ccc2c(c1)S(=O)(=O)N=C1CCCCCN12)C12CC3CC(CC(C3)C1)C2 (stereo not given),19,0,1,109,105,-3,.,.,.
Cn1cc(CN2CCN(c3ccccc3)CC2)c2ccccc21,-9,0,0,92,73*[inhibitor],.,112,10,108
CC(C)n1c(O)c(/C=C2\C=Nc3ccccc32)sc1=Nc1ccccc1,-35,0,2,22*[inhibitor],13*[inhibitor],-1,106,0,100
Cn1cc(/C=C2\SC(=S)N(NC(=O)c3ccccc3)C2=O)c2ccccc21,-4,1,2,73,96,4,.,.,.
Cc1cccc2nc(CSc3nc4ccc([N+](=O)[O-])cc4[nH]3)cn12,0,2,3,110,151*,1,103,8,103
CC(C)CCN(C(=S)Nc1cccc(F)c1)C(C)c1cccs1 (stereo not given),-13,-1,-3,59,46*[inhibitor],-2,104,-5,103
O=C1CSC(c2ccccc2O)N1Cc1ccccc1 (stereo not given),-2,0,-1,97,98,-1,.,.,.
CN(C)S(=O)(=O)c1ccc(C(=O)NC(=O)CSc2ccccc2)cc1,-1,1,-2,102,131*,0,100,1,105
O=C(O)c1ccc(CN2C(=O)CSC2=S)cc1,5,-1,1,119,124*,-2,98,-4,98
C=CCn1c(SCCN2CCCC2)nc2c([nH]c3ccccc32)c1=O,-14,1,0,60,50*[inhibitor],-1,105,3,104
Brc1ccc(CN2CCCCCC2)cc1,.,-1,-4,.,.,3,.,.,.
Cc1cc(NC(=O)CCN2CCN(C/C=C/c3ccccc3)CC2)ccc1Br,18,-2,-1,149*,112,0,152,20,109
CCOc1nc2c(c(=O)n(C)c(=O)n2C)n1Cc1ccccc1Cl,-7,-1,1,76,75,-3,.,.,.
O=C(CSc1nccc(=O)[nH]1)NC1CCCC1,1,-1,3,105,105,-1,.,.,.
CN(C)CCCN(C(=O)/C=C/c1cccs1)c1nc2ccc(F)cc2s1,30,1,-2,152*,107,-3,149,30,108
Cc1cc(C(C)(C)C)ccc1OCCCCN1CCCC1,-1,-2,0,105,102,0,.,.,.
COC(=O)CSC1=C(C#N)C(c2ccc(C(C)C)cc2)CC(=O)N1 (stereo not given),18,-1,-2,118,119,-1,.,.,.
CCn1nc(C)c(NS(=O)(=O)c2ccc(C)cc2)c1C,2,-2,2,88,73*[inhibitor],-4,104,7,107
CCn1c2ccccc2c2nnc(SCC(=O)Nc3c(C)n(C)n(-c4ccccc4)c3=O)nc21,-17,1,0,2.0*[inhibitor],2.0*[inhibitor],3,101,-2,97
Cc1ccc2c(C(=O)CN3CC(C)CC(C)C3)c(C)[nH]c2c1 (stereo not given),8,-1,0,103,103,-1,.,.,.
Cc1nnc(SCC(=O)NCc2ccccc2Cl)n(N)c1=O,1,-2,2,107,130*,1,111,7,102
C=CCc1cc(C)ccc1OCCn1ccnc1,2,-1,3,110,101,1,.,.,.
Cc1noc(C)c1-c1nc(CS(=O)(=O)c2ccccc2)no1,2,0,0,99,103,6,.,.,.
CCc1ccc(Nc2nnc(SCC(=O)NC(=O)CN3CCCC3=O)s2)cc1,.,-1,.,.,.,1,.,.,.
SMILES,MEKK2mut PB1 HTS,STK33 kinase inh,GSK3beta inhib,MEKK2wt PB1 HTS,MEKK3 PB1 HTS,GSK3 alpha inh,MEKK2wt confirm,MEKK2mut confirm,MEKK3-MEK5 inh
COc1cccc(CNC(=O)CN2C(=O)CCSc3ccc(S(=O)(=O)N4CCCC4)cc32)c1,-7,-2,0,94,93,1,.,.,.
O=C(O)CCn1c(CO)nc2ccccc21,-1,1,-1,107,129*,0,106,5,105
O=C(Nc1ccnn1C1CCN(Cc2ccc(OC(F)F)cc2)CC1)C1CCCC1,12,1,-2,135*,104,0,136,14,101
COc1ccc(Nc2nc(N)c([N+](=O)[O-])c(NCc3ccccc3)n2)cc1,1,0,-9,94,102,-1,.,.,.
COc1cc(C(=O)Nc2ccn(C)n2)ccc1OC(F)F,.,0,.,.,.,21,.,.,.
CC(=O)c1cccc(S(=O)(=O)NCCCN2CCOCC2)c1,.,0,.,.,.,13,.,.,.
CCc1ccc(-c2nc(CN3CCC(C(=O)NCc4ccccc4OC)CC3)c(C)o2)cc1,16,1,2,156*,104,.,114,3,104
Cc1cccc(C(=O)N(Cc2nc3ccccc3c(=O)[nH]2)C2CCCCC2)c1,-1,1,0,94,74*[inhibitor],0,100,9,102
C=CCOc1ccccc1CN1CCCN(C)CC1,8,-2,1,109,107,-1,.,.,.
Cc1oc(-c2ccccc2Cl)nc1CSc1nc2c(c(=O)[nH]1)CCC2,-8,-2,0,81,75*[inhibitor],-1,97,-3,100
CC[C@@H](Nc1ncnc2c1oc1ccccc12)C(=O)O,6,0,5,93,100,-4,.,.,.
COCCNC(=O)CN1CCC(NC(=O)c2ccco2)CC1,-18,-1,1,72,71,0,.,.,.
